Data set [1] relates to Human immunodeficiency virus 1. The experiment in a line: Inhibition of HIV1 in sup T1 cells assessed as total reverse transcribed viral DNA at 2 uM by PCR. The class given is functional, organism-based. The method in brief:
(§1)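 Sup T1 cells (RPMI 1640, 10% FCS) were pretreated 2 h with compound, then infected with HIV-1 Δenv/VSV-G (HXB2 backbone) at MOI 2 for 6 h. Total viral DNA was detected by Gag-specific PCR on 10 ng DNA with 3.5 mM MgCl2 and 29 cycles.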

Data set [2] addresses Human immunodeficiency virus type 1 integrase (Human immunodeficiency virus 1) (UniProt Q7ZJM1). The data set is described as follows: Inhibition of HIV1 integrase binding to LTR DNA by fluorescence anisotrophy. The method in brief: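 Competition anisotropy at 10°C in 20 mM Tris pH 7.4/185 mM NaCl. LEDGF/p75 peptide (500 nM) was preincubated 0.5 h with His-tagged IN (4 μM), then titrated into fluorescein-labeled 36-mer HIV-1 LTR DNA (10 nM). Excitation 480 nm, emission 530 nm.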

The target in data set [3] is Human immunodeficiency virus type 1 integrase (Human immunodeficiency virus 1, UniProt Q7ZJM1). The data set is described as follows: Binding affinity to HIV1 integrase tetrameric form by fluorescence anisotrophy. The method in brief:
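Fluorescence anisotropy at 10°C in 20 mM Tris pH 7.4/185 mM NaCl (ionic strength 190 mM). His-tagged IN was titrated into fluorescein-labeled LEDGF/p75 peptide (0.05–0.1 μM) in 20 aliquots at 1-min intervals. Excitation was 480 nm and emission 530 nm. Kd was obtained from a Hill-equation fit.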

Data set [4] relates to Human immunodeficiency virus 1. The data set is described as follows: Inhibition of HIV1 Tat-mediated HIV1 reporter gene expression in human TZM-bl HeLa MAGI cells. It is filed as functional, organism-based. The method in brief:
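TZM-bl (HeLa MAGI) cells carrying a Tat/TAR-driven β-galactosidase reporter were grown in DMEM with 10% FCS, seeded at 10 × 10^3 cells per well, and infected with HIV-1 at equal MOI. Read-out was reporter expression by MAGI assay.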

For data set [5], the system named is HeLa. The data set is described as follows: Toxicity against human HeLa cells by MTT method. It is filed as cell-based.
For data set [6], the target named is Human immunodeficiency virus type 1 integrase (Human immunodeficiency virus 1) (UniProt Q7ZJM1). The experiment in a line: Inhibition of HIV1 integrase strand transfer activity in presence of LTR DNA template.
Human immunodeficiency virus type 1 integrase (Human immunodeficiency virus 1), sequence (Q7ZJM1 as listed by the source): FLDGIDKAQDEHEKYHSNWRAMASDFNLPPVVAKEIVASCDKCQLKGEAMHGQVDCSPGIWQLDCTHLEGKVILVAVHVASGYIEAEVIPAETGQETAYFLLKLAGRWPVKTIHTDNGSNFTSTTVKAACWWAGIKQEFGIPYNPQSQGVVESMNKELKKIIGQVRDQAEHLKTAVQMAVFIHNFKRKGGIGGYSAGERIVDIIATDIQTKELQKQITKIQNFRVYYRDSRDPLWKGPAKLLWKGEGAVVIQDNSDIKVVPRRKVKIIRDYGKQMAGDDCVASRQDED
For data set [7] the target is unchanged. The experiment in a line: Inhibition of HIV1 integrase 3'-end processing activity at 21 uM.
The target is the same in data set [8]. The experiment in a line: Inhibition of HIV1 integrase 3'-end processing activity.
Data set [9] concerns Human immunodeficiency virus 1. The data set is described as follows: Inhibition of HIV1 genome integration assessed as integrated viral DNA level at 2.5 uM by RT-PCR method. The class given is functional. The method in brief: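 Integrated proviral DNA in infected cells was measured by nested real-time PCR. The second round used SYBR green with 300 nM primers and 50 cycles (95°C 15 s, 60°C 60 s). Quantification used a standard curve from full-length HIV-1 HXB2 plasmid (5 ng–0.25 fg). Samples were run in quadruplicate. Results are expressed as percentage of integrated viral DNA.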

The subject of data set [10] is Human immunodeficiency virus 1. The data set is described as follows: Effect on HIV1 replication in sup T1 cells assessed as total reverse transcribed viral DNA level at 12.5 uM by PCR. The class given is functional, organism-based. The method in brief: as §1
In data set [11] the test system is Human immunodeficiency virus 1. The data set is described as follows: Inhibition of HIV1 replication in human H9 cells assessed as reduction of p24 protein level after 10 days. It is filed as functional, organism-based. The method in brief:
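H9 T-lymphoid cells were preincubated 2 h with compound, then infected with wild-type HIV-1 HXB2 at MOI 0.1 (1 h adsorption at 37°C, then washed). Cells were cultured 10 days, and p24 released into the medium was measured by capture assay.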

The source made the active and inactive calls. The rule behind the calls is not given here.

Human immunodeficiency virus type 1 integrase, sequence (Q7ZJM1 whole entry): as the sequence (Q7ZJM1 as listed by the source) above

Consider `Cc1cn([C@H]2C[C@H](N=[N+]=[N-])[C@@H](CO)O2)c(=O)[nH]c1=O`, for which the outcome in [1] was Active.

Turning to H-WIHAEIKNSLKIDNLDVNRCIEALD-OH, the fold inhibition in [2] turned out to be 3 fold. For the same molecule, binding in data set [3] was characterised by a dissociation constant (Kd) of 4.4 µM.

Consider H-WKKIRRFVSQVIM-OH, for which the Activity in [2] is 6; in data set [4], “Dose-dependent effect”; in data set [5], “Non-toxic”. In addition, the result in data set [6], in data set [7], in [8] and in data set [11] was Active. Moreover, in data set [9], the inhibition at 2.5 µM is more than 90%. The result in data set [10] was inactive. This molecule showed a Kd in data set [3] of 12 µM.

For the molecule H-WNSLKIDNLDV-OH, in data set [2], the fold inhibition is 3 fold. Moreover, the Activity entry was “Dose-dependent effect” in data set [4] and “Non-toxic” in data set [5]. The result in data set [8] and in [11] was Active. The inhibition at 2.5 µM in data set [9] is more than 90%. Further, in data set [10], the result was inactive. Also, the Kd in data set [3] is 3.7 µM.

The record behind these values is ChEMBL document CHEMBL1142225, “Inhibiting HIV-1 integrase by shifting its oligomerization equilibrium” (Proc Natl Acad Sci U S A, 2007).
